According to PMC4766003 (Biomacromolecules, 2015):

Target: Concanavalin A (Con A) (Canavalia ensiformis, UniProt P02866)
Test: isothermal titration calorimetry, one-site model
Assay type: binding
Conditions: 100 mM acetate pH 4.6, 1 mM MnCl2, 1 mM CaCl2, 30 mM NaCl, 25 °C; dimeric Con A
In short: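 Con A dialysed (10 kDa cutoff) into the assay buffer, with concentration from A280 (A1%,1cm = 12.4, monomer basis). Glycopolymer ligands were dialysed and quantified colorimetrically. Titrant in the same buffer was injected into Con A at 25 °C, stirred at 1000 rpm. Con A 0.42–0.06 mM; polymers 0.338–0.017 mM at 2 s intervals; monomers 7.55–8.03 mM at 4 s intervals. One-site fit floated ΔH, Ka and n.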

Concanavalin A (Con A), sequence (P02866 30-148 limits assumed): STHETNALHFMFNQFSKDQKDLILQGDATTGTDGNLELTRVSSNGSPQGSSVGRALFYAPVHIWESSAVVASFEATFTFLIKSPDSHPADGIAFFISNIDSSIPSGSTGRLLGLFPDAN
Concanavalin A (Con A), sequence (P02866 164-281 limits assumed): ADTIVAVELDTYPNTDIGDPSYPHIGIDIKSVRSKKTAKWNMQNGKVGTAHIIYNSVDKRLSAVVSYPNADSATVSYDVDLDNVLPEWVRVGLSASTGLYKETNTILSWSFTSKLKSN

| Substance | Ka (M^-1 × 10^3)^c |
| --- | --- |
| Man-Glc [25b] | 8.56 × 10^3 |
| Man-Man [22b] | 17.3 × 10^3 |
